Test results from paper PMC7127590 (European Journal of Medicinal Chemistry, 2010).
≈ marks a conversion by molar mass, not a printed value. Entries after “also recorded” stand apart in the source; their conditions may differ. Read-outs that look alike come from different tables or passages of the source.

Legend:
Assay type in all cases: cell-based
HeLa cells = test: cytotoxicity in uninfected HeLa cells; conditions: HeLa cell cultures, microscopically detectable alteration of cell morphology
Method in brief: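 Uninfected HeLa cells were treated with serial dilutions of test compound, run in parallel with the CPE-reduction antiviral assay. Minimum cytotoxic concentration was the lowest concentration causing microscopically detectable alteration of normal cell morphology. CC50 was the 50% cytotoxic concentration, measured as cell viability by the colorimetric formazan-based MTS assay.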

Staphylococcus aureus = test: MIC by tube dilution, S. aureus; conditions: 24 h, read-out: pMICsa (Eq. (1)) Obs.
Method in brief: (§1)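 Tube-dilution MIC. Test compound was dissolved in DMSO at 100 μg/mL, then serially diluted in double-strength nutrient broth (I.P.). Tubes were incubated at 37 °C for 24 h. MIC was the lowest concentration that inhibited microbial growth. MIC values were converted to pMIC for QSAR.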

[1] = tested on: S. aureus, B. subtilis, E. coli, C. albicans and A. niger; test: average antimicrobial activity
Method in brief: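 Tube-dilution MIC with test compound dissolved in DMSO at 100 μg/mL. Bacteria grew in double-strength nutrient broth at 37 °C for 24 h. C. albicans grew in Sabouraud dextrose broth at 37 °C for 48 h, and A. niger in the same broth at 25 °C for 7 days. MIC was the lowest growth-inhibiting concentration, converted to pMIC. pMICam = mean of the five pMIC values.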

Bacillus subtilis = test: MIC by tube dilution, B. subtilis; conditions: 24 h, read-out: pMICbs (Eq. (2)) Obs.
Method in brief: as §1

Candida albicans = test: MIC by tube dilution, C. albicans; conditions: 48 h
Escherichia coli = test: MIC by tube dilution, E. coli; conditions: 24 h, read-out: pMICec (Eq. (3)) Obs.
Method in brief: as §1

[2] = tested on: Vesicular stomatitis virus
B. subtilis = test: MBC determination, B. subtilis; conditions: static when MBC 3-fold higher than MIC
Method in brief: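 100 μL of culture from each tube that stayed clear in the MIC test was subcultured on fresh medium. MBC was the lowest compound concentration producing a 99.9% end-point reduction.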

[3] = read-out: pMICam (Eq. (9)) Obs.
[4] = read-out: pMICam MLR (Eq. (10)) Obs.
[5] = read-out: pMICca (Eq. (4)) Obs.

| Compound | Cytotoxicity Minimum cytotoxic conc. (HeLa cells) | MIC (Staphylococcus aureus) [µM] | MIC [1, 3] [µM] | MIC [1, 4] [µM] | MIC (Bacillus subtilis) [µM] | MIC (Candida albicans; [5]) [µM] | MIC (Escherichia coli) [µM] | antiviral activity against Vesicular stomatitis virus (VSV), in words [2] | MIC (Candida albicans; read-out: pMICca) [µM] | bacteriostatic/bactericidal action against B. subtilis (B. subtilis) |
| --- | --- | --- | --- | --- | --- | --- | --- | --- | --- | --- |
| Nc1ncnc2c1ncn2C[C@H](O)CO [(S)-DHPA, reference compound] | >250 µM |  |  |  |  |  |  |  |  |  |
| CCCCCCCCCCCC(=O)N/N=C/c1ccccc1 [Compound 1] |  | 41.7 (≈ 12.6 µg/mL) | 50.1 (≈ 15.2 µg/mL) | 50.1 (≈ 15.2 µg/mL) | 50.1 (≈ 15.2 µg/mL) | 61.7 (≈ 18.6 µg/mL) | 41.7 (≈ 12.6 µg/mL) |  |  |  |
| CCCCCCCCCCCCCC(=O)N/N=C/c1ccccc1 [Compound 2] |  | 38 (≈ 12.6 µg/mL) | 45.7 (≈ 15.1 µg/mL) | 45.7 (≈ 15.1 µg/mL) | 38 (≈ 12.6 µg/mL) | 57.5 (≈ 19 µg/mL) | 43.7 (≈ 14.4 µg/mL) |  |  |  |
| CCCCCCCCCCCCCCCC(=O)N/N=C/c1ccccc1 [Compound 3] |  | 34.7 (≈ 12.4 µg/mL) | 38.9 (≈ 13.9 µg/mL) | 38.9 (≈ 13.9 µg/mL) | 34.7 (≈ 12.4 µg/mL) | 17.4 (≈ 6.23 µg/mL) | 31.6 (≈ 11.3 µg/mL) |  |  |  |
| CCCCCCCCCCCCCCCCCC(=O)N/N=C/c1ccccc1 [Compound 4] |  | 32.4 (≈ 12.5 µg/mL) | 24.5 (≈ 9.49 µg/mL) | 24.5 (≈ 9.49 µg/mL) | 32.4 (≈ 12.5 µg/mL) | 8.13 (≈ 3.14 µg/mL) | 16.2 (≈ 6.27 µg/mL) |  |  |  |
| C/C=C/C=C/C(=O)N/N=C/c1ccccc1 [Compound 5] |  | 58.9 (≈ 12.6 µg/mL) | 58.9 (≈ 12.6 µg/mL) | 58.9 (≈ 12.6 µg/mL) | 58.9 (≈ 12.6 µg/mL) | 117 (≈ 25.2 µg/mL) | 58.9 (≈ 12.6 µg/mL) |  |  |  |
| O=C(/C=C/c1ccccc1)N/N=C/c1ccccc1 [Compound 6] |  | 50.1 (≈ 12.5 µg/mL) | 33.1 (≈ 8.29 µg/mL) | 33.1 (≈ 8.29 µg/mL) | 50.1 (≈ 12.5 µg/mL) | 12.6 (≈ 3.15 µg/mL) | 50.1 (≈ 12.5 µg/mL) |  |  |  |
| Cc1cccc(C(=O)N/N=C/c2ccccc2)c1 [Compound 7] |  | 52.5 (≈ 12.5 µg/mL) | 34.7 (≈ 8.26 µg/mL) | 34.7 (≈ 8.26 µg/mL) | 52.5 (≈ 12.5 µg/mL) | 13.2 (≈ 3.14 µg/mL) | 52.5 (≈ 12.5 µg/mL) |  |  |  |
| Cc1ccc(C(=O)N/N=C/c2ccccc2)cc1 [Compound 8] |  | 52.5 (≈ 12.5 µg/mL) | 38.9 (≈ 9.27 µg/mL) | 38.9 (≈ 9.27 µg/mL) | 52.5 (≈ 12.5 µg/mL) | 45.7 (≈ 10.9 µg/mL) | 52.5 (≈ 12.5 µg/mL) |  |  |  |
| COc1cc(OC)cc(C(=O)N/N=C/c2ccccc2)c1 [Compound 9] | 100 µg/mL | 43.7 (≈ 12.4 µg/mL) | 28.8 (≈ 8.2 µg/mL) | 28.8 (≈ 8.2 µg/mL) | 43.7 (≈ 12.4 µg/mL) | 11 (≈ 3.12 µg/mL) | 43.7 (≈ 12.4 µg/mL) | active; also recorded: antiviral potential |  |  |
| O=C(N/N=C/c1ccccc1)c1cc([N+](=O)[O-])cc([N+](=O)[O-])c1 [Compound 10] |  | 39.8 (≈ 12.5 µg/mL) | 30.2 (≈ 9.49 µg/mL) | 30.2 (≈ 9.49 µg/mL) | 39.8 (≈ 12.5 µg/mL) | 20 (≈ 6.27 µg/mL) | 39.8 (≈ 12.5 µg/mL) |  | 20 (≈ 6.27 µg/mL) |  |
| CCCCCCCCCCCC(=O)N/N=C/c1ccccc1Cl [Compound 11] |  | 37.2 (≈ 12.5 µg/mL) | 27.5 (≈ 9.28 µg/mL) | 27.5 (≈ 9.28 µg/mL) | 37.2 (≈ 12.5 µg/mL) | 18.6 (≈ 6.27 µg/mL) | 15.8 (≈ 5.34 µg/mL) |  |  |  |
| CCCCCCCCCCCCCC(=O)N/N=C/c1ccccc1Cl [Compound 12] |  | 33.9 (≈ 12.4 µg/mL) | 46.8 (≈ 17.1 µg/mL) | 46.8 (≈ 17.1 µg/mL) | 33.9 (≈ 12.4 µg/mL) | 75.9 (≈ 27.7 µg/mL) | 33.9 (≈ 12.4 µg/mL) |  |  |  |
| CCCCCCCCCCCCCCCC(=O)N/N=C/c1ccccc1Cl [Compound 13] |  | 31.6 (≈ 12.4 µg/mL) | 26.9 (≈ 10.6 µg/mL) | 26.9 (≈ 10.6 µg/mL) | 32.4 (≈ 12.7 µg/mL) | 7.94 (≈ 3.12 µg/mL) | 31.6 (≈ 12.4 µg/mL) |  |  | active bactericidal agents |
| CCCCCCCCCCCCCCCCCC(=O)N/N=C/c1ccccc1Cl [Compound 14] |  | 29.5 (≈ 12.4 µg/mL) | 28.8 (≈ 12.1 µg/mL) | 28.8 (≈ 12.1 µg/mL) | 29.5 (≈ 12.4 µg/mL) | 14.8 (≈ 6.23 µg/mL) | 29.5 (≈ 12.4 µg/mL) |  |  | active bactericidal agents |
| C/C=C/C=C/C(=O)N/N=C/c1ccccc1Cl [Compound 15] |  | 50.1 (≈ 12.5 µg/mL) | 39.8 (≈ 9.9 µg/mL) | 39.8 (≈ 9.9 µg/mL) | 50.1 (≈ 12.5 µg/mL) | 25.1 (≈ 6.25 µg/mL) | 50.1 (≈ 12.5 µg/mL) |  |  |  |
| O=C(/C=C/c1ccccc1)N/N=C/c1ccccc1Cl [Compound 16] |  | 43.7 (≈ 12.4 µg/mL) | 30.2 (≈ 8.6 µg/mL) | 30.2 (≈ 8.6 µg/mL) | 43.7 (≈ 12.4 µg/mL) | 17.4 (≈ 4.95 µg/mL) | 43.7 (≈ 12.4 µg/mL) |  | 17.4 (≈ 4.95 µg/mL) |  |
| Cc1cccc(C(=O)N/N=C/c2ccccc2Cl)c1 [Compound 17] |  | 45.7 (≈ 12.5 µg/mL) | 42.7 (≈ 11.6 µg/mL) | 42.7 (≈ 11.6 µg/mL) | 45.7 (≈ 12.5 µg/mL) | 45.7 (≈ 12.5 µg/mL) | 45.7 (≈ 12.5 µg/mL) |  |  |  |
| Cc1ccc(C(=O)N/N=C/c2ccccc2Cl)cc1 [Compound 18] |  | 45.7 (≈ 12.5 µg/mL) | 35.5 (≈ 9.68 µg/mL) | 35.5 (≈ 9.68 µg/mL) | 45.7 (≈ 12.5 µg/mL) | 24.5 (≈ 6.69 µg/mL) | 45.7 (≈ 12.5 µg/mL) |  | 24.5 (≈ 6.69 µg/mL) |  |
| COc1cc(OC)cc(C(=O)N/N=C/c2ccccc2Cl)c1 [Compound 19] | 100 µg/mL | 38.9 (≈ 12.4 µg/mL) | 27.5 (≈ 8.78 µg/mL) | 27.5 (≈ 8.78 µg/mL) | 38.9 (≈ 12.4 µg/mL) | 9.77 (≈ 3.12 µg/mL) | 38.9 (≈ 12.4 µg/mL) | active; also recorded: antiviral potential |  |  |
| O=C(N/N=C/c1ccccc1Cl)c1cc([N+](=O)[O-])cc([N+](=O)[O-])c1 [Compound 20] |  | 35.5 (≈ 12.4 µg/mL) | 25.1 (≈ 8.76 µg/mL) | 25.1 (≈ 8.76 µg/mL) | 35.5 (≈ 12.4 µg/mL) | 8.91 (≈ 3.11 µg/mL) | 35.5 (≈ 12.4 µg/mL) |  |  |  |
| NC(=O)c1ncn([C@@H]2O[C@H](CO)[C@@H](O)[C@H]2O)n1 [Ribavirin, reference compound] | >250 µM |  |  |  |  |  |  |  |  |  |
